{"source": "ChEMBL document CHEMBL1158681", "about": "“Flavones and sesquiterpene lactones from Achillea atrata subsp. multifida: antimicrobial activity” (1999)", "key": {"Bacillus subtilis": {"tested_on": "Bacillus subtilis", "experiment": "Antimicrobial activity against Bacillus subtilis IP 5832 after 24 hrs by agar well diffusion method", "type": "functional", "outline": "(§1)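 Agar well diffusion: stationary-phase culture suspended in saline at approx. 10^5 cfu/mL, 200 µL spread on Mueller-Hinton agar (bacteria) or Sabouraud agar (yeast, fungi). Test samples at 50 µg/50 µL added to wells. Incubated 24 h (bacteria, yeast) or 48 h (fungi). Read-out is inhibition zone diameter.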"}, "Candida albicans [1]": {"tested_on": "Candida albicans", "experiment": "Antimicrobial activity against Candida albicans ATCC 24433 after 24 hrs by agar well diffusion method", "type": "functional", "outline": "as §1"}, "Staphylococcus aureus": {"tested_on": "Staphylococcus aureus", "experiment": "Antimicrobial activity against Staphylococcus aureus ATCC 25923 after 24 hrs by agar well diffusion method", "type": "functional, organism-based", "outline": "as §1"}, "Aspergillus niger": {"tested_on": "Aspergillus niger", "experiment": "Antimicrobial activity against Aspergillus niger after 48 hrs by agar well diffusion method", "type": "functional, organism-based", "outline": "as §1"}, "Candida albicans [2]": {"tested_on": "Candida albicans", "experiment": "Antimicrobial activity against Candida albicans ATCC 24433 after 24 hrs using sabouraud liquid medium", "type": "functional", "outline": "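Broth MIC in duplicate in Sabouraud liquid medium. Samples made up at 1 mg/mL in DMSO, then serially diluted over 100-0.1 µg/mL. Inoculum is stationary-phase culture at 10^5 cfu/mL. Incubated 37 °C for 24 h. MIC taken as the lowest concentration preventing any visible growth.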"}, "Escherichia coli": {"tested_on": "Escherichia coli", "experiment": "Antimicrobial activity against Escherichia coli ATCC 25922 after 24 hrs by agar well diffusion method", "type": "functional", "outline": "as §1"}}, "note": "The source made the active and inactive calls. No cut-off for these calls is given here.", "data": [{"molecule": "COc1ccc(-c2oc3cc(O)c(OC)c(O)c3c(=O)c2OC)cc1O", "note": "[CENTAUREIDIN]", "values": [{"measurement": "inhibition zone (IZ)", "setting": "Bacillus subtilis", "result": 6, "unit": "mm"}, {"measurement": "inhibition zone (IZ)", "setting": "Candida albicans [1]", "result": 11, "unit": "mm"}, {"measurement": "Activity", "setting": "Staphylococcus aureus", "result": "inactive"}, {"measurement": "Activity", "setting": "Aspergillus niger", "result": "inactive"}, {"measurement": "MIC", "setting": "Candida albicans [2]; ATCC 24433, 24 h", "result": 3, "unit": "µg/mL"}]}, {"molecule": "COc1ccc(-c2oc3cc(O)c(OC)c(O)c3c(=O)c2OC)cc1", "note": "[SANTIN]", "values": [{"measurement": "inhibition zone (IZ)", "setting": "Bacillus subtilis", "result": 6, "unit": "mm"}, {"measurement": "inhibition zone (IZ)", "setting": "Candida albicans [1]", "result": 8, "unit": "mm"}, {"measurement": "inhibition zone (IZ)", "setting": "Escherichia coli", "result": 6, "unit": "mm"}, {"measurement": "Activity", "setting": "Staphylococcus aureus", "result": "inactive"}, {"measurement": "Activity", "setting": "Aspergillus niger", "result": "inactive"}, {"measurement": "MIC", "setting": "Candida albicans [2]; ATCC 24433, 24 h", "result": 3, "unit": "µg/mL"}]}, {"molecule": "O=c1cc(-c2ccc(O)cc2)oc2cc(O)cc(O)c12", "note": "[APIGENIN]", "values": [{"measurement": "inhibition zone (IZ)", "setting": "Bacillus subtilis", "result": 6, "unit": "mm"}, {"measurement": "inhibition zone (IZ)", "setting": "Candida albicans [1]", "result": 10, "unit": "mm"}, {"measurement": "inhibition zone (IZ)", "setting": "Escherichia coli", "result": 6, "unit": "mm"}, {"measurement": "Activity", "setting": "Staphylococcus aureus", "result": "inactive"}, {"measurement": "Activity", "setting": "Aspergillus niger", "result": "inactive"}, {"measurement": "MIC", "setting": "Candida albicans [2]; ATCC 24433, 24 h", "result": 3, "unit": "µg/mL"}]}, {"molecule": "O=c1cc(-c2ccc(O)cc2)oc2cc(O[C@@H]3O[C@H](CO)[C@@H](O)[C@H](O)[C@H]3O)cc(O)c12", "note": "[APIGETRIN]", "values": [{"measurement": "inhibition zone (IZ)", "setting": "Bacillus subtilis", "result": 6, "unit": "mm"}, {"measurement": "Activity", "setting": "Staphylococcus aureus", "result": "inactive"}, {"measurement": "Activity", "setting": "Aspergillus niger", "result": "inactive"}]}, {"molecule": "NYSTATIN", "values": [{"measurement": "MIC", "setting": "Candida albicans [2]", "result": 3.12, "unit": "µg/mL"}]}]}
